Experimental data from ChEMBL document CHEMBL2010641, “A novel 3,4-dihydropyrimidin-2(1H)-one: HIV-1 replication inhibitors with improved metabolic stability” (Bioorg Med Chem Lett, 2012).
The source made the active and inactive calls. No cut-off for these calls is given here.

Assays:
[1] = Cytotoxicity against human CEmx174 cells; assay type: cell-based
In short: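 CC50 is the concentration that reduces viability of uninfected cells by 50%. Reported as the geometric mean of two determinations (n = 2), each within 25% of the mean.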

[2] = test system: Human immunodeficiency virus 1; assay: Antiviral activity against HIV1 LAI infected in CEMx174 cells coexpressing GFP after 5 days by fluorimetry; assay type: functional, organism-based; settings: for EC50: Human immunodeficiency virus 1, LAI, CEMx174, 120 h
In short: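 Cells (4000/well) pre-incubated with compound diluted in DMSO for 1 h at 37 °C, 5% CO2, then infected with HIV-1 LAI at MOI 3 and cultured 5 days at 37 °C, 5% CO2. EC50 is the concentration inhibiting viral replication by 50%. Values are geometric means of two determinations (n = 2), each within 25% of the mean.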

[3] = Half life in human liver microsomes at 2 uM; assay type: ADME, Microsome
In short: (§1)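 Compound at 2 µM final was incubated with rat or human liver microsomes (0.5 mg/mL protein) in potassium phosphate buffer with 0.2% DMSO final. Reaction was started with NADPH and stopped at 0, 5, 10, 30, 60 and 120 min. Loss of parent was measured by LC/MS (ESI quadrupole, water/acetonitrile with 0.1% formic acid gradient). Values are geometric means of n = 2.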

[4] = Half life in rat liver microsomes at 2 uM; assay type: ADME, Microsome; in short: as §1

| EC50 [2] [µM] | half-life at 2 µM [3] [min] | half-life at 2 µM [4] [min] | SMILES | CC50 [1] [µM] | Activity [2] |
| --- | --- | --- | --- | --- | --- |
| > 10 |  |  | O=C1NC2=C(C(=O)OCC2)C(c2cccc(O)c2)N1 (stereo not given) | > 10 |  |
| > 10 |  |  | CCC1=C(C(=O)CCc2ccccc2)[C@H](c2ccc(O)c(Cl)c2)NC(=O)N1 | > 10 |  |
| 0.42 |  |  | CCC1=C(C(=O)CCC2CCCC2)[C@H](c2ccc(O)c(Cl)c2)NC(=O)N1 | > 10 |  |
|  |  |  | CCC1=C(C(=O)O)[C@H](c2ccc(O)c(Cl)c2)NC(=O)N1 |  | inactive |
| 0.48 |  |  | CCC1=C(C(=O)CC2CCC(C)CC2)[C@H](c2ccc(O)c(Cl)c2)NC(=O)N1 (stereo not given in full) | > 10 |  |
| > 10 |  |  | CCC1=C(C(=O)CC2CCC(OC)CC2)[C@H](c2ccc(O)c(Cl)c2)NC(=O)N1 (stereo not given in full) | > 10 |  |
| 1.4 |  |  | CCC1=C(C(=O)CC2CCC(C(C)C)CC2)[C@H](c2ccc(O)c(Cl)c2)NC(=O)N1 (stereo not given in full) | > 10 |  |
| 0.329 |  |  | CCC1=C(C(=O)CCC2CCCCCC2)[C@H](c2ccc(O)c(Cl)c2)NC(=O)N1 | > 10 |  |
| 0.087 | 24 | 16 | CCC1=C(C(=O)CC2CCC(CC)CC2)[C@H](c2ccc(O)c(Cl)c2)NC(=O)N1 (stereo not given in full) | > 10 |  |
|  |  |  | Cc1ccnc2c1NC(=O)c1cccnc1N2C1CC1 [NEVIRAPINE] | > 10 |  |
|  |  |  | CCC1=C(C(=O)O)[C@H](c2cccc(O)c2)NC(=O)N1 |  | inactive |
| 0.116 | 132 | 54 | CCC1=C(c2nc(C3CCCCC3)co2)[C@H](c2ccc(O)c(Cl)c2)NC(=O)N1 | > 10 |  |
|  | 11 | 1.5 | CCC1=C(C(=O)OCC2CCCCC2)[C@H](c2cccc(O)c2)NC(=O)N1 | > 10 |  |
| 0.078 | 682 | 30 | CCC1=C(c2nc(C3CCCCC3)cs2)[C@H](c2ccc(O)c(Cl)c2)NC(=O)N1 | > 10 |  |
| 3.28 |  |  | CCC1=C(C(=O)CC2CCCC2)[C@H](c2ccc(O)c(Cl)c2)NC(=O)N1 | > 10 |  |
| > 10 |  |  | O=C1NC2=C(C(=O)OC2)C(c2cccc(O)c2)N1 (stereo not given) | > 10 |  |
| > 10 |  |  | CCC1=C(c2nc(C3CCCCC3)c[nH]2)[C@H](c2ccc(O)c(F)c2)NC(=O)N1 | > 10 |  |
| 0.983 | 18 | 7 | CCC1=C(C(=O)CC2CCCCC2)[C@H](c2ccc(O)c(Cl)c2)NC(=O)N1 | > 10 |  |
| 0.403 | 22 | 5 | CCC1=C(C(=O)CCC2CCCCC2)[C@H](c2ccc(O)c(Cl)c2)NC(=O)N1 | > 10 |  |
| 0.019 | 36 | 7 | CCC1=C(C(=O)OCC2CCCCC2)[C@H](c2ccc(O)c(Cl)c2)NC(=O)N1 | > 10 |  |
